Assay outcomes deposited in PubChem BioAssay by several laboratories.
HKDC1 inhibitor – HKDC1 (human) hexokinase inhibition; Q2TB90; recombinant HKDC1, G6PDH/diaphorase resazurin coupled fluorescence; inhibition, % at 20 µM; hit rate 0.16% among 340,000;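 active = inhibition above about 35% when tested at 20 µM, limit read from the data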;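 note: plate controls were DMSO wells with enzyme for no effect and DMSO wells lacking enzyme for full effect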
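System: Recombinant HKDC1 hexokinase | Amount: HKDC1 at 5 µg/mL | Reagent: Glucose with 1 mM ATP | Doses: Single 20 µM dose | Incubation: Reaction time 90 min, room temperature, protected from light | Signal: Coupled resazurin fluorescence, excitation 525 nm, emission 613 nm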
ATG4B inh – inhibitors of human ATG4B cysteine protease | ATG4B cleavage of LC3-PLA2, NBD-HPC fluorescence, 1 h | inhibition, % at 8.33 µM | AID 504462 | hit rate 0.51% among 340,000 | Q9Y4P1; in the data active = inhibition above about 40%
Target sequence (Q9Y4P1 whole entry, looked up): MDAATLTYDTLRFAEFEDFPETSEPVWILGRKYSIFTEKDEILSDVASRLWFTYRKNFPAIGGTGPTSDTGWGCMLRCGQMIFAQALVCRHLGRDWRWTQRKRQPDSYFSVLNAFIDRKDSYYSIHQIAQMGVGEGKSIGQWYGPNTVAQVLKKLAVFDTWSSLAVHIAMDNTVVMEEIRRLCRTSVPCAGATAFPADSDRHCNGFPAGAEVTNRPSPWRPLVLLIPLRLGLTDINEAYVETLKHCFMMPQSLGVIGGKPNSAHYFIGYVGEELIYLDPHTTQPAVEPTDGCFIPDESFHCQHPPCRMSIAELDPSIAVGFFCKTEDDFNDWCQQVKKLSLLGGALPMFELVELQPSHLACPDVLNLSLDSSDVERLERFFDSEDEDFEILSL
T cell modulator – T cell immune modulation candidate. 2C CD8+ T cell-vesicle binding, flow cytometry; hits give low values. response (vesicle binding), % at 7 µM. hit rate 0.068% among 330,000. AID 2052;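 active = response, share of CD8 T cells binding vesicles, and their 90th percentile fluorescence all below set limits, cut at about 80% in these data, passing the limit was not always enough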;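 note: values below 100% mean blocked vesicle binding to the CD8+ T cells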
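Incubation: binding step 1.5 h, 37 °C, antibody labelling 20 min, ice; system: murine 2C transgenic CD8+ T lymphocytes; technique: cytometric PE anti-B7-1 and Alexa647 anti-CD8 signals after 1% paraformaldehyde fixation; also added: QL9-charged Drosophila Ld/ICAM-1/B7-1 vesicles; control set: naked versus QL9-loaded vesicles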
PKA-R2B activ – activators of human PKA-R2B complex; PKA-R2B holoenzyme dissociation, Cy5-IP20 fluorescence polarization; R2B truncated from residue 108, S112A mutant; 0% DMSO only, 100% 113 µM cGMP; activation, % at 11.4 µM; hit rate 0.079% among 340,000;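 active = activation above a cutoff set at the mean over all compounds plus 3 SD, cut at about 18% in these data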;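 note: higher means more holoenzyme dissociation and a rise in polarization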
PfG6PD inh – PfG6PD (Plasmodium falciparum) enzyme inhibition. PfGluPho enzyme, NADPH resazurin-diaphorase fluorescence. inhibition, % at 20 µM. hit rate 0.78% among 350,000;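 active = inhibition reaching at least a set limit at 20 µM in the primary screen, cut at about 59% in these data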;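 note: 0% = DMSO wells with substrate and 100% = DMSO wells lacking glucose-6-phosphate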
PKA-R1A activ – activates the PKA-R1A holoenzyme complex | PKA-R1A dissociation, Cy5-IP20 fluorescence polarization; scaled: DMSO 0%, 113 µM cGMP 100% | activation, % at 11.4 µM | hit rate 0.083% among 340,000 | AID 504707;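 active = percent activation above the mean of all tested compounds plus 3 SD, cut at about 19% in these data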;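 note: higher means more PKAc released from R1A so a rise in polarization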
PfG6PD confirm – PfG6PD inhibition, single-dose confirmed; shares compounds with PfG6PD inh; recombinant PfGluPho, NADPH-diaphorase-resazurin fluorescence; inhibition, % at 20 µM; hit rate 34% among 2,400; AID 504753;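 active = inhibition of at least 50% at 20 µM in any single replicate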;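 note: 0% = DMSO with substrate and 100% = DMSO lacking glucose-6-phosphate substrate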
Diaph ctr 10uM – inhibits diaphorase or oxidizes, flagging false PfG6PD hits | inhibition, % at 20 µM | hit rate 39% among 820 | diaphorase-coupled resazurin reduction, fluorescence, NADPH 10 uM | shares compounds with PfG6PD inh;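 active = average inhibition reaching 50% or more with the compound at 20 µM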;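 note: resorufin red fluorescence formed as diaphorase reduces resazurin using NADPH; 0% = DMSO with enzyme and 100% = DMSO without enzyme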
Diaph ctr 30uM – inhibits diaphorase or oxidizes, flagging false PfG6PD hits | shares compounds with PfG6PD inh | Diaphorase/resazurin coupled assay, resorufin fluorescence, 30 uM NADPH | inhibition, % at 20 µM | hit rate 29% among 820 | AID 504863;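 active = inhibition averaging 50% or more, tested at 20 µM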;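 note: 0% = DMSO with enzyme and 100% = DMSO wells lacking diaphorase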
* hit, by the source's call; / = not tested or not shown. A selection: hits, their analogues and other compounds. The true share with any hit is near 1.6%.

SMILES	HKDC1 inhibitor	ATG4B inh	T cell modulator	PKA-R2B activ	PfG6PD inh	PKA-R1A activ	PfG6PD confirm	others
CN(CC1COc2ccccc2O1)C(=O)CCNS(=O)(=O)c1ccc(F)c(Cl)c1 (stereo not drawn)	/	/	/	4	-4	-9	/
O=C(NC1=NCCS1)C1Cc2ccccc2CN1C(=O)c1ccccc1 (stereo not drawn)	2	-11	292	-6	28	2	/
O=C(/C=C/c1ccc(O)cc1)c1ccc(NC2=C(N3CCCCC3)C(=O)c3ccccc3C2=O)cc1	28	6	196	10	71*	-4	19
O=C(c1c[nH]c(C(=O)C(Cl)(Cl)Cl)c1)c1ccccc1Cl	14	-3	243	5	6	-9	/
S=C(Nc1ccccn1)c1ccccn1	4	/	12*	1	67*	-2	13
O=C(NCc1cccnc1)Nc1ccc2c(c1)OCO2	-11	-1	205	2	11	11	/
Nn1cnnc1N/N=C/c1ccc(Cl)c([N+](=O)[O-])c1	13	-1	216	-5	73*	3	63*	Diaph ctr 10uM=82*;Diaph ctr 30uM=74*
Cc1ccc(C)c(NS(=O)(=O)c2c(C)nn(C)c2C)c1	-5	4	192	-14	1	-3	/
CSc1cccc(CNC(=O)C2CCC(=O)N(CCc3ccccc3)C2)c1 (stereo not drawn)	/	/	/	-1	-10	-5	/
CC(C)CCN1NC2(CCCC(C)C2)NC1=S (stereo not drawn)	-6	5	253	/	8	/	/
O=C(COc1cccc(C(F)(F)F)c1)N1CCN(c2ccc(O)cc2)CC1	7	-9	161	-1	61*	-2	1
CC(C)c1ccc(NC2CCCN(C(=O)c3cccnc3)C2)cc1 (stereo not drawn)	0	24	364	-13	6	4	/
Cc1ccc(S(=O)(=O)Oc2cccc(/C=N/Nc3ccc(C(=O)O)cc3)c2)cc1	7	16	560	-1	98*	-12	67*	Diaph ctr 10uM=60*;Diaph ctr 30uM=49
CC(=O)c1ccc(NC(=O)CCOc2cc(C)ccc2C)cc1	-4	-12	357	12	10	-2	/
COC(=O)c1ccccc1NC(=O)c1sc(=S)n(C)c1N	-2	-3	163	-8	63*	12	40
CCOc1ccc(S(=O)(=O)NCCc2ccccn2)cc1	-5	-11	378	-2	-6	0	/
Cc1ccc(OCCCn2cc(C#N)c3ccccc32)cc1	-1	-6	367	5	68*	-1	8
Cc1ccccc1OCC1Cn2c(nc3c2c(=O)n(C)c(=O)n3C)O1 (stereo not drawn)	-9	-6	207	6	15	1	/
COc1cc(NC(=O)CCNC(=O)Cn2cnc3ccccc3c2=O)cc(OC)c1OC	-2	3	614	-7	-14	-7	/
Cc1cc(C)nc(NNS(=O)(=O)c2ccc(Cl)cc2)n1	1	2	174	-8	59*	5	13
Nc1nonc1-n1nnc(C(=O)N/N=C/c2cccc(Cl)c2)c1-c1cccs1	5	-28	250	-5	126*	-5	98*	Diaph ctr 10uM=94*;Diaph ctr 30uM=75*
O=C1OC2(c3ccccc31)c1ccccc1-c1ccccc12	3	-15	/	3	84*	4	31
S=c1[nH]c(-c2ccc(Cl)cc2)cs1	6	11	272	-3	62*	3	3
NC(=S)NN=Cc1nccc2c(N)cccc12	/	/	/	2	100*	13	49
Cc1ccc(NC(=O)c2ccc(-n3cncn3)c([N+](=O)[O-])c2)cc1	-3	-3	222	-8	49	5	/
SMILES	HKDC1 inhibitor	ATG4B inh	T cell modulator	PKA-R2B activ	PfG6PD inh	PKA-R1A activ	PfG6PD confirm	others
CN(C)c1ccc(/C=C/c2ccc3c4ccccc4ccc3[n+]2-c2ccccc2)cc1	26	36	/	12	66*	13	68*	Diaph ctr 10uM=-16;Diaph ctr 30uM=-4
C[C@@H]1CN([C@@H](C)CO)C(=O)c2cc(C#CC3CCCCC3)cnc2O[C@@H]1CN(C)S(=O)(=O)c1ccc(F)cc1	/	/	/	-3	66*	-1	10
COc1ccccc1N1CCN(C2CCCN(C(=O)CCc3c(C)noc3C)C2)CC1 (stereo not drawn)	-4	-2	264	-7	-8	1	/
Nc1nc(-c2cc(O)ccc2[N+](=O)[O-])cc(-c2ccccc2)c1[N+](=O)[O-]	12	0	263	-13	76*	-9	-4
Cc1cc(C)c2c(=O)n(CC(=O)NC3CCCC3)sc2n1	1	0	52	-5	90*	-3	73*	Diaph ctr 10uM=-32;Diaph ctr 30uM=-16
O=C(NC(NC(=O)c1ccccc1)c1cccc([N+](=O)[O-])c1)c1ccccc1	1	13	371	-1	2	-10	/
O=C(N/N=C/c1ccc(OCc2ccccc2)cc1)c1ccncc1	-8	-16	292	-16	-11	-6	/
NS(=O)(=O)c1ccc(NC(=O)COC(=O)c2cc3ccccc3cc2O)cc1	5	-10	302	2	14	-4	/
COc1ccccc1-n1nnnc1SCC(=O)NC1CCCCC1	-2	-1	157	-9	5	-5	/
Cc1nc(Nc2cnc(/C=C/c3cc(C(=O)Nc4cccc(C(F)(F)F)c4)ccc3C)cn2)cc(N2CCNCC2)n1	-9	3	171	/	62*	/	-12
Cc1onc(-c2ccccc2)c1C(=O)N1CCN(Cc2ccccc2)CC1	-5	2	205	4	0	5	/
N#Cc1c(/N=C/C=C/c2ccccc2)sc2c1CCCC2	-7	5	/	-1	60*	-5	16
CCCCOc1ccc(N2C(=O)C(C)CNC2=S)cc1 (stereo not drawn)	0	1	/	1	-9	-14	/
COc1cc(OC)c(NC(=O)CC2SC(N)=NC2=O)cc1Cl (stereo not drawn)	/	/	/	1	-2	2	/
O=C(COC(=O)CSc1ccc(Cl)cc1)NCCc1ccccc1	2	-3	/	6	7	-11	/
CC(=O)c1cn(N2CCCCC2)c(=O)[nH]c1=O	-2	6	182	6	-5	-16	/
O=C(Nc1ccc(Cl)c(Cl)c1)c1ccc(Cl)c(Cl)c1	2	-2	28	-5	6	-14	/
CCN1CCCC1CNC(=O)c1ccc2c(c1)NC(=O)/C(=C\c1ccc(C)cc1)S2 (stereo not drawn)	2	4	312	-10	117*	-6	104*	Diaph ctr 10uM=-12;Diaph ctr 30uM=-3
O=[N+]([O-])c1ccc(S(=O)(=O)Nc2ccc(-c3ccccc3)cc2)cc1	/	/	/	-2	-15	-12	/
CCc1ccc(CNC(=O)C2CCN(S(=O)(=O)N3CCCCC3)CC2)cc1	/	/	/	3	0	1	/
